The test system of assay [1] is Mus musculus. Nature of the assay: Decrease in insulin level in human ApoB100/CETP transgenic mouse at 5 mg/kg, po after 6 weeks by ELISA relative to control. More on the design: scale not given: the % may be the effect or the level left. The assay is classed as functional.
The target in assay [2] is T1, Peroxisome proliferator-activated receptor delta (Homo sapiens, UniProt Q03181).
T1 sequence (Q03181 whole entry): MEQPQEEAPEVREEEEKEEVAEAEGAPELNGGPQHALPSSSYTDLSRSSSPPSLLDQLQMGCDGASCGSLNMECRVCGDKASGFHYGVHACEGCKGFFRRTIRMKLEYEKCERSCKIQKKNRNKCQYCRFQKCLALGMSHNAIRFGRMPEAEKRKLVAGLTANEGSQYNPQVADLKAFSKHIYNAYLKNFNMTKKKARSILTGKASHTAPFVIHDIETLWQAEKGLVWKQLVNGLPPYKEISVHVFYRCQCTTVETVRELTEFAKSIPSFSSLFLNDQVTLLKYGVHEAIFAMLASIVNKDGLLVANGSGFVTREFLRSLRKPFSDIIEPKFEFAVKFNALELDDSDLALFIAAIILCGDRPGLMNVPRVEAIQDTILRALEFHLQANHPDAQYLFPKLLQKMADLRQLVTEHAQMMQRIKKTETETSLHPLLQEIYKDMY

Assay [3] has as its system Mus musculus. Nature of the assay: Decrease in LDL level in human ApoB100/CETP transgenic mouse at 20 mg/kg, po after 6 weeks relative to control. On the set-up: scale not given: the % may be the effect or the level left. The assay is classed as functional.
Assay [4] relates to L6. Nature of the assay: Effect on glucose oxidation in rat L6 cells. The assay is classed as functional, cell-based. In a few lines:
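Differentiated rat L6 cells handled as for the fatty acid oxidation assay, with tritiated palmitate replaced by 10 µCi/mL [5-3H]-D-glucose; oxidation measured as 3H-H2O released into medium after TCA stop, collected by overnight equilibration at 50 °C and scintillation counting. FCCP served as positive control.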

Assay [5] concerns L6. Nature of the assay: Effect on fatty acid oxidation in rat L6 cells. The assay is classed as functional, cell-based. In a few lines:
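Rat L6 myoblasts differentiated 5 days in 2% serum, then treated 42 h with compound (refreshed at 24 h), followed by 6 h with 0.4 mM palmitate containing [9,10-3H]-palmitic acid on 2% fatty-acid-free BSA. Stopped with 10% TCA; released 3H-H2O collected by overnight equilibration at 50 °C and counted.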

For assay [6], the system named is Mus musculus. Nature of the assay: Increase in HDL level in human ApoB100/CETP transgenic mouse at 20 mg/kg, po after 6 weeks relative to control. The assay is classed as functional.
Assay [7] concerns Mus musculus. Nature of the assay: Increase in insulin level in human ApoB100/CETP transgenic mouse at 20 mg/kg, po after 6 weeks by ELISA relative to control. The assay is classed as functional. (An ELISA detects its analyte on a solid surface through an enzyme-linked reagent.)
Assay [8] addresses T2, Peroxisome proliferator-activated receptor gamma (Mus musculus) (UniProt P37238).
T2 sequence (whole entry): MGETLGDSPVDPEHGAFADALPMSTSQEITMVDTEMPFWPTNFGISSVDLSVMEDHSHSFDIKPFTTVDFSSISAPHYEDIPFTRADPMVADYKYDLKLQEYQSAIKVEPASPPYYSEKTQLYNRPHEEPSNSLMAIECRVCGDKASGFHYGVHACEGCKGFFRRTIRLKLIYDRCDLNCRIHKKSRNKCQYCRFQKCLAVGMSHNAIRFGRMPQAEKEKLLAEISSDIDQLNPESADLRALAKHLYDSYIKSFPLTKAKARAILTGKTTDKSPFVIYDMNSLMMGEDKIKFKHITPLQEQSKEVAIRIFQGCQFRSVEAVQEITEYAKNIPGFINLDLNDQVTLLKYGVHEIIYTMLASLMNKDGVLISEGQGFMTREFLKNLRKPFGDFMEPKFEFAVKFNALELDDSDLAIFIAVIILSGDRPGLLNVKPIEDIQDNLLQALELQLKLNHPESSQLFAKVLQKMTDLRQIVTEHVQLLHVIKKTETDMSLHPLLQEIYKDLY
Nature of the assay: Agonist activity at mouse PPAR gamma expressed in HEK293 cells up to 30 uM by PPAR-GAL4 transactivation assay. The assay is classed as functional, cell-based.

Assay [9] has as its system Mus musculus. Nature of the assay: Decrease in glucose level in human ApoB100/CETP transgenic mouse at 5 mg/kg, po after 6 weeks relative to control. The assay is classed as functional. More on the design: scale not given: the % may be the effect or the level left.
For assay [10], the target named is T3, Peroxisome proliferator-activated receptor delta (Mus musculus, UniProt P35396).
T3 sequence (P35396 whole entry): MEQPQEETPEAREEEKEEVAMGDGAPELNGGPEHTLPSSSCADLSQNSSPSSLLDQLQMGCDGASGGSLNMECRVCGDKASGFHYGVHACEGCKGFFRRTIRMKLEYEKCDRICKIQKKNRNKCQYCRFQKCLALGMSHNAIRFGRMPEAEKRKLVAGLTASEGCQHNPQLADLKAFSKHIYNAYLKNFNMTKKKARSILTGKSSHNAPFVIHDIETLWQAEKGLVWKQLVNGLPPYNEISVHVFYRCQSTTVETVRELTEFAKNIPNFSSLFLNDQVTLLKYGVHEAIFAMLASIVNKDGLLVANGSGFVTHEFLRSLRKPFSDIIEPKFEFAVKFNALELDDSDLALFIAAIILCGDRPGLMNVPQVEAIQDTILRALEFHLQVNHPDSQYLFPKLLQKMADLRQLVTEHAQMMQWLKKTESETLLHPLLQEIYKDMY
Nature of the assay: (§1) Agonist activity at mouse PPAR delta expressed in HEK293 cells by PPAR-GAL4 transactivation assay. The format is functional, cell-based.

The target in assay [11] is T4, Peroxisome proliferator-activated receptor delta (Mus musculus) (UniProt P35396).
T4 sequence (whole entry): T3 sequence (P35396 whole entry)
The description is as §1. The format is functional, cell-based.

In assay [12] the target is T5, Peroxisome proliferator-activated receptor alpha (Homo sapiens, UniProt Q07869).
T5 sequence (Q07869 whole entry): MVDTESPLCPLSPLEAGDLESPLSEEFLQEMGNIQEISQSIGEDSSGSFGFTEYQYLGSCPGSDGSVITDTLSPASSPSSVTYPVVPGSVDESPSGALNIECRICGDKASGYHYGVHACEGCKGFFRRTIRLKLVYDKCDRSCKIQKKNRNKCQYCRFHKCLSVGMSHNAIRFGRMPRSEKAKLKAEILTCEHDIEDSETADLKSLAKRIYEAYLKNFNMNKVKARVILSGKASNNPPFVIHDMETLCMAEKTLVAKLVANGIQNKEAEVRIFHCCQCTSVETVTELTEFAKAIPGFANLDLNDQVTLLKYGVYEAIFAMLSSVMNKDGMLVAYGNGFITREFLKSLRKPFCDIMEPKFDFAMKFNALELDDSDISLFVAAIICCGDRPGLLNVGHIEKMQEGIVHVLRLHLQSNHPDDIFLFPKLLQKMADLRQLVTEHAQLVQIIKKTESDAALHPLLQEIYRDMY
Nature of the assay: Activity at human liver PPAR alpha expressed in HEK293 cells by PPAR-GAL4 transactivation assay. The assay is classed as cell-based.

The test system of assay [13] is Mus musculus. Nature of the assay: Decrease in LDL level in human ApoB100/CETP transgenic mouse at 10 mg/kg, po after 6 weeks relative to control. The format is functional. More on the design: scale not given: the % may be the effect or the level left.

Structures are written as SMILES. Activity calls are given as the source filed them. No cut-off for these calls is given here.

As usually defined, the EC50 is the midpoint of the concentration-response curve. On to `O=C(O)COc1ccc(SCC=C(c2ccc(Br)cc2)c2ccc(Br)cc2)cc1Cl`, for which the Activity with Mus musculus [1] is 11%; with Mus musculus [3] it was 35%; in the assay on Mus musculus [6], 33%; with Mus musculus [7], 3%; in the assay with Mus musculus [9], 3%; in assay [11] it was 167%. This compound also displayed an Activity in the assay on Mus musculus [13] of 12%. The EC50 in assay [2] was 53 nM; in the assay on L6 [5], 30 nM; in assay [10] it was 300 nM; in [12], above 10000 nM. Besides, the outcome (in the assay with L6 [4]; in [8]) was inactive.

Values taken from ChEMBL document CHEMBL1142981, “Identification and synthesis of a novel selective partial PPARdelta agonist with full efficacy on lipid metabolism in vitro and in vivo” (J Med Chem, 2007).
